Measurements: ChEMBL document CHEMBL2346625 (Bioorg Med Chem, 2013)
Converted amounts (≈) assume the structure as drawn.

Legend:
Streptococcus pyogenes = test: Growth inhibition of Streptococcus pyogenes UMAA2616 at 50 uM relative to control; assay type: organism-based; details: in vitro
Summary of the method: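 Diluted 1:1000 into THY containing compound at 50 μM in 0.1% DMSO and grown in triplicate at 37 °C to OD600 ≈ 1.0. Growth given as OD600 test/DMSO control; mean of at least three experiments ± SD.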

Liver [1] = test: (§1) Half life in mouse liver microsomes at 0.5 to 1 uM by LC-MS/MS analysis; assay type: ADME, Microsome; details: microsomes, 1 µM
[2] = as §1; assay type: ADME, Microsome; details: liver microsomes
[3] = molecular target: T1, Streptokinase (Streptococcus pyogenes) (UniProt P96471); test: Inhibition of Streptococcus pyogenes UMAA2616 streptokinase assessed as cleavage of S-2403 to colored product p-nitroaniline at 50 uM after 2 hrs relative to control
T1 sequence (whole entry): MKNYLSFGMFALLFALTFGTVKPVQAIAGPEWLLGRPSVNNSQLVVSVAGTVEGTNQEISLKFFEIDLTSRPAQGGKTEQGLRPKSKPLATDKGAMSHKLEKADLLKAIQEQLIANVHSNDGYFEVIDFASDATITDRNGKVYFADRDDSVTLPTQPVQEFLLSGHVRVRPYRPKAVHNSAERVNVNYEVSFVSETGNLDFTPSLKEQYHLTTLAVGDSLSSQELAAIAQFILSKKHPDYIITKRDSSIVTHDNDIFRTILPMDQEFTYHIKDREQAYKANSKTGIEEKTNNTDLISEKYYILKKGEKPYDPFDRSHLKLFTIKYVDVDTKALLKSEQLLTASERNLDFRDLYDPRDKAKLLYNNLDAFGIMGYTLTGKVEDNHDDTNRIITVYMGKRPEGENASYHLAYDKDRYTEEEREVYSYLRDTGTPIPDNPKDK
Summary of the method: (§2)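 UMAA2616 grown in THY (0.1% DMSO, compound at 5 or 50 μM) at 37 °C to OD600 ≈ 1.0, then centrifuged. Supernatant mixed with PBS, human plasma and S-2403 plasmin substrate and incubated 2 h at 37 °C; A405 read. Activity came from a DMSO-culture standard curve, was corrected for growth by OD600 and expressed as test/control. Mean of at least three experiments ± SD.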

[4] = molecular target: T1, Streptokinase (Streptococcus pyogenes); test: Inhibition of Streptococcus pyogenes UMAA2616 streptokinase assessed as cleavage of S-2403 to colored product p-nitroaniline at 5 uM after 2 hrs relative to control; summary of the method: as §2
[5] = Kinetic solubility of the compound in aqueous Todd Hewitt bacterial media at 0.87 to 99 uM by UV/Vis spectrophotometry; assay type: physicochemical; details: read-out: Kinetic_solubility
Summary of the method: (§3)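 10 mM DMSO stocks serially diluted in DMSO, then added 1:100 to Todd-Hewitt broth at 37 °C, giving final 0.87–99 μM. Plate shaken, incubated 5 min at 37 °C, and OD600 read (n = 3). Solubility taken as the midpoint between the first concentration with OD600 ≥ 0.005 AU above background and the preceding concentration, ± half the interval.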

Streptokinase = molecular target: T2, Streptokinase (Streptococcus pyogenes, UniProt P96471)
T2 sequence (P96471 whole entry): T1 sequence (whole entry)

[6] = Kinetic solubility of the compound in phosphate-buffered saline at 0.87 to 99 uM by UV/Vis spectrophotometry; assay type: physicochemical
Summary of the method: as §3, with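 “PBS” for “Todd-Hewitt broth”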

Liver [7] = test: Metabolic stability in mouse liver microsomes assessed as oxidation of compound; assay type: ADME, Microsome

| SMILES | T/C (Streptococcus pyogenes) | t1/2 (Liver [1]) [min] | also measured |
| --- | --- | --- | --- |
| C=CCn1c(SCC)nc2c(c1=O)C(C)(C)Cc1cc(OCCCC)ccc1-2 | 0.87 | – | – |
| CCn1c(SCc2ccccc2)nc2c(c1=O)C1(CCCC1)Cc1ccccc1-2 | 1.07 | – | – |
| C=CCn1c(SCc2ccc(OC)cc2)nc2c(c1=O)C1(CCCCC1)Cc1ccccc1-2 | 1.05 | – | – |
| CCn1c(SCCOC)nc2c(c1=O)C(C)(C)Cc1ccccc1-2 | 0.39 | 0.8 | – |
| COCCSc1nc2c(c(=O)n1CCc1ccc(OC)cc1)C(C)(C)Cc1ccccc1-2 | 0.97 | – | half-life [2]: 9.4 min; T/C [3]: 0.61; T/C [4]: 0.71 |
| C=CCn1c(SCC)nc2c(c1=O)C(C)(C)Cc1cc(OCCc3ccccc3)ccc1-2 | 1.01 | – | – |
| C=CCn1c(SCC)nc2c(c1=O)C(C)(C)Cc1cc(OCCOC)ccc1-2 | 0.85 | – | – |
| C=CCn1c(SCc2ccccc2)nc2c(c1=O)C(C)(C)Cc1ccccc1-2 | – | – | solubility kinetic [5]: 9 µM (≈ 3.5 µg/mL) |
| C=CCn1c(SCc2ccccc2)nc2c(c1=O)C1(CCCCC1)Cc1ccccc1-2 [CCG-102487] | 0.96 | 0.6 | solubility kinetic [5]: 9 µM (≈ 3.86 µg/mL); IC50 (Streptokinase): > 50 µM |
| C=CCn1c(SC)nc2c(c1=O)C1(CCCCC1)Cc1ccccc1-2 | – | 13.5 | solubility kinetic [5]: 22 µM (≈ 7.76 µg/mL) |
| C=CCn1c(SCC(N)=O)nc2c(c1=O)C(C)(C)Cc1ccccc1-2 | 1 | < 2 | – |
| C=CCn1c(SCCOC)nc2c(c1=O)C(C)(C)Cc1cc(C(=O)NCCc3c[nH]cn3)ccc1-2 | 0.99 | – | – |
| CCSc1nc2c(c(=O)n1CC(F)(F)F)C(C)(C)Cc1ccc(OC)cc1-2 | 1.01 | – | half-life [2]: 3 min |
| C=CCn1c(SCCN(C)C)nc2c(c1=O)C1(CCCCC1)Cc1ccccc1-2 | 0.88 | – | – |
| C=CCn1c(SCCOC)nc2c(c1=O)C(C)(C)Cc1cc(C(=O)O)ccc1-2 | 0.86 | – | – |
| C=CCn1c(OCC)nc2c(c1=O)C(C)(C)Cc1ccccc1-2 | 0.5 | 0.9 | – |

| SMILES | T/C (Streptococcus pyogenes) | t1/2 (Liver [1]) [min] | also measured |
| --- | --- | --- | --- |
| C=CCn1c(SCCO)nc2c(c1=O)C(C)(C)Cc1ccccc1-2 | 0.06 | – | – |
| C=CCn1c(SCC)nc2c(c1=O)C(C)(C)Cc1ccc(OCCOC)cc1-2 | 1.02 | – | – |
| C=CCn1c(SCc2ccccn2)nc2c(c1=O)C(C)(C)Cc1ccccc1-2 | 1.05 | – | – |
| C=CCn1c(SCCOC)nc2c(c1=O)C(C)(C)Cc1ccccc1-2 | – | 1.7 | solubility kinetic [5]: 22.5 µM (≈ 8.02 µg/mL) |
| C=CCn1c(SCC#N)nc2c(c1=O)C(C)(C)Cc1ccccc1-2 | 1 | 20.6 | solubility kinetic [5]: 34.5 µM (≈ 11.6 µg/mL); solubility kinetic [6]: 3 µM (≈ 1.01 µg/mL) |
| C=CCn1c(NCC)nc2c(c1=O)C(C)(C)Cc1cc(CC(=O)OCC)ccc1-2 | 1.02 | – | – |
| C=CCn1c(SCCOC)nc2c(c1=O)C1(CCCCC1)Cc1ccccc1-2 | 0.99 | 6.4 | solubility kinetic [5]: 9 µM (≈ 3.57 µg/mL); Stability (Liver [7]): Stable |
| C=CCn1c(NCC)nc2c(c1=O)C(C)(C)Cc1ccccc1-2 | 0.06 | 1.1 | – |
| C=CCn1c(SCc2ccc(NC(C)=O)cc2)nc2c(c1=O)C1(CCCCC1)Cc1ccccc1-2 | 0.96 | – | – |
| C=CCn1c(OCC)nc2c(c1=O)C1(CCCCC1)Cc1ccccc1-2 | 1.02 | – | solubility kinetic [5]: 14.5 µM (≈ 5.08 µg/mL) |
| C=CCn1c(SCCCC)nc2c(c1=O)C1(CCCCC1)Cc1ccccc1-2 [CCG-2979] | 0.95 | 37.2 | solubility kinetic [5]: 9 µM (≈ 3.55 µg/mL); solubility kinetic [6]: 2 µM (≈ 0.789 µg/mL); IC50 (Streptokinase): > 50 µM |
| C=CCn1c(SCC(=O)OCC)nc2c(c1=O)C(C)(C)Cc1ccccc1-2 | 1.01 | – | – |
| C=CCn1c(NCC)nc2c(c1=O)C1(CCCCC1)Cc1ccccc1-2 | 0.32 | – | solubility kinetic [5]: 9 µM (≈ 3.15 µg/mL) |
| C=CCn1c(SCC)nc2c(c1=O)C(C)(C)Cc1cc(OCCCCCCC)ccc1-2 | 1.05 | – | – |
| C=CCn1c(SCCOC)nc2c(c1=O)C(C)(C)Cc1cc(C(=O)NCc3ccccc3)ccc1-2 | 1.07 | – | – |
